Results: ChEMBL document CHEMBL1157586 (Bioorg Med Chem, 2010)
Values after ≈ are worked out from the molar mass of the structure shown. Each block holds one compound with its values, some of them ahead of it.

Experiments:
[1] = molecular target: Insulin-like growth factor 1 receptor (Homo sapiens, UniProt P08069); experiment: Inhibition of IGF1R by scintillation proximity assay
[2] = molecular target: Inhibitor of nuclear factor kappa-B kinase subunit beta (Homo sapiens, UniProt O14920); experiment: Inhibition of IKK2 by scintillation proximity assay
Insulin receptor = Insulin receptor (Homo sapiens, UniProt P06213); experiment: Inhibition of IR by scintillation proximity assay
[3] = molecular target: Tyrosine-protein kinase JAK2 (Homo sapiens, UniProt O60674); experiment: Inhibition of JAK2 by scintillation proximity assay
[4] = molecular target: Mast/stem cell growth factor receptor Kit (Homo sapiens, UniProt P10721); experiment: Inhibition of cKit by scintillation proximity assay
[5] = molecular target: MAP kinase-activated protein kinase 2 (Homo sapiens, UniProt P49137); experiment: Inhibition of MAPKAPK2 by scintillation proximity assay
[6] = molecular target: Serine/threonine-protein kinase Nek6 (Homo sapiens, UniProt Q9HC98); experiment: Inhibition of NEK6 by scintillation proximity assay
[7] = Inhibition of NIM by scintillation proximity assay
[8] = molecular target: Serine/threonine-protein kinase PAK 4 (Homo sapiens, UniProt O96013); experiment: Inhibition of PAK4 by scintillation proximity assay
[9] = Inhibition of PDGFR by scintillation proximity assay
[10] = molecular target: cAMP-dependent protein kinase catalytic subunit alpha (Homo sapiens, UniProt P17612); experiment: Inhibition of PKAalpha by scintillation proximity assay
[11] = molecular target: Protein kinase C alpha type (Homo sapiens, UniProt P17252); experiment: Inhibition of PKCalpha by scintillation proximity assay
[12] = molecular target: Serine/threonine-protein kinase PLK1 (Homo sapiens, UniProt P53350); experiment: Inhibition of PLK1
[13] = molecular target: Serine/threonine-protein kinase PLK2 (Homo sapiens, UniProt Q9NYY3); experiment: Inhibition of PLK2 by scintillation proximity assay
[14] = molecular target: Mitogen-activated protein kinase 14 (Homo sapiens, UniProt Q16539); experiment: Inhibition of p38alpha
[15] = molecular target: Proto-oncogene tyrosine-protein kinase receptor Ret (Homo sapiens, UniProt P07949); experiment: Inhibition of RET by scintillation proximity assay
[16] = Inhibition of STK2 by scintillation proximity assay
[17] = Inhibition of SULU1 by scintillation proximity assay
[18] = molecular target: Vascular endothelial growth factor receptor 2 (Homo sapiens, UniProt P35968); experiment: Inhibition of VEGFR2 by scintillation proximity assay
[19] = molecular target: Vascular endothelial growth factor receptor 3 (Homo sapiens, UniProt P35916); experiment: Inhibition of VEGFR3 by scintillation proximity assay
[20] = Solubility in 5% dextrose solution; type: physicochemical
[21] = Solubility at pH 7; type: physicochemical; details: buffer
A2780 [22] = experiment: Cell cycle arrest in human A2780 cells assessed as accumulation at G0/G1 phase at 3 uM after 24 hrs by FACS analysis; type: functional
In short: (§1)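 A2780 cells (ECACC) seeded at 25000 cells/cm² in RPMI 1640, pH 7.4, with 10% FBS, 2 mM L-glutamine and penicillin–streptomycin, at 37 °C in 5% CO₂. After 24 h, treated for 24 h at 1 and 3 µM. Floating and trypsinised adherent cells pooled, PBS-washed, and DNA content analysed by flow cytometry.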

A2780 [23] = experiment: Cell cycle arrest in human A2780 cells assessed as accumulation at S phase at 3 uM after 24 hrs by FACS analysis; type: functional; in short: as §1
A2780 [24] = experiment: Cell cycle arrest in human A2780 cells assessed as accumulation at G2/M phase at 3 uM after 24 hrs by FACS analysis; type: functional; in short: as §1
A2780 [25] = experiment: Inhibition of cellular DNA synthesis in human A2780 cells assessed as BrdU incorporation into nuclear DNA at 3 uM after 24 hrs by Hoechst 33342 staining-based microscopic analysis; type: functional; design: scale not given: the % may be the effect or the level left
In short: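 A2780 human ovarian adenocarcinoma cells were seeded at 25000 cells/cm² in RPMI 1640 pH 7.4 with 10% FBS, 2 mM L-glutamine and penicillin–streptomycin. They were kept at 37 °C in 5% CO₂. After 24 h they were exposed to compound for 24 h. Floating and adherent cells were harvested with trypsin/EDTA, washed in PBS, and split for flow cytometry, immunoblot and BrdU incorporation.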

[26] = molecular target: Cyclin-dependent kinase 2/cyclin A (Homo sapiens, UniProt P24941); experiment: Inhibition of human CDK2/cyclin A expressed in Escherichia coli BL21 by scintillation proximity assay
[27] = molecular target: Cyclin-dependent kinase 2/cyclin E1 (Homo sapiens, UniProt P24941); experiment: Inhibition of CDK2/cyclin E by scintillation proximity assay; type: protein-complex assay
[28] = molecular target: Cyclin-dependent kinase 5/CDK5 activator 1 (Homo sapiens, UniProt Q00535); experiment: Inhibition of CDK5/p25 by scintillation proximity assay; type: protein-complex assay
[29] = molecular target: Cyclin-dependent kinase 1/cyclin B1 (Homo sapiens, UniProt P06493); experiment: Inhibition of CDK1/cyclin B; type: protein-complex assay
[30] = molecular target: Glycogen synthase kinase-3 beta (Homo sapiens, UniProt P49841); experiment: Inhibition of GSK3-beta by scintillation proximity assay
[31] = molecular target: Tyrosine-protein kinase ABL1 (Homo sapiens, UniProt P00519); experiment: Inhibition of c-ABL by scintillation proximity assay
[32] = molecular target: RAC-alpha serine/threonine-protein kinase (Homo sapiens, UniProt P31749); experiment: Inhibition of AKT1
[33] = molecular target: ALK tyrosine kinase receptor (Homo sapiens, UniProt Q9UM73); experiment: Inhibition of ALK by scintillation proximity assay
Aurora kinase A = Aurora kinase A (Homo sapiens, UniProt O14965); experiment: Inhibition of Aurora A by scintillation proximity assay
Aurora kinase B = Aurora kinase B (Homo sapiens, UniProt Q96GD4); experiment: Inhibition of Aurora B by scintillation proximity assay
[34] = molecular target: Cell division cycle 7-related protein kinase (Homo sapiens, UniProt O00311); experiment: Inhibition of CDC7 by scintillation proximity assay
[35] = molecular target: Serine/threonine-protein kinase Chk1 (Homo sapiens, UniProt O14757); experiment: Inhibition of CHK1 by scintillation proximity assay
[36] = Inhibition of CK2 by scintillation proximity assay
[37] = molecular target: Mitogen-activated protein kinase 1 (Homo sapiens, UniProt P28482); experiment: Inhibition of ERK2
[38] = molecular target: Fibroblast growth factor receptor 1 (Homo sapiens, UniProt P11362); experiment: Inhibition of FGFR1 by scintillation proximity assay
[39] = molecular target: Receptor-type tyrosine-protein kinase FLT3 (Homo sapiens, UniProt P36888); experiment: Inhibition of FLT3 by scintillation proximity assay
[40] = molecular target: Hepatocyte growth factor receptor (Homo sapiens, UniProt P08581)
A2780 [41] = experiment: Antiproliferative activity against human A2780 cells after 72 hrs by CellTiter-Glo luminescence assay; details: A2780, 72 h
[42] = molecular target: High affinity nerve growth factor receptor (Homo sapiens, UniProt P04629); experiment: Inhibition of TRKA
CYP3A4 = CYP3A4 (Homo sapiens, UniProt P08684); experiment: Inhibition of human CYP3A4 assessed as residual activity at 10 uM; type: ADME; details: read-out: Activity
[43] = Cmax in nu/nu mouse at 10 mg/kg, iv; type: ADME, organism-based; design: dose 10 mg/kg, route intravenous; details: in vivo
In short: (§2)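 Healthy nude mice given 10 mg/kg iv as the hydrochloride salt in 5% dextrose solution. Six mice in total, three per leg (iv and oral). Saphenous-vein blood taken predose and at 0.083, 0.5, 1, 6 and 24 h after iv dosing. Plasma separated by centrifugation (10,000g, 3 min, 4 °C) and stored at -80 °C until analysis.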

[44] = AUC in nu/nu mouse at 10 mg/kg, iv; type: ADME, organism-based; design: dose 10 mg/kg, route intravenous; details: plasma; in short: as §2
[45] = Clearance in nu/nu mouse at 10 mg/kg, iv; type: ADME, organism-based; design: dose 10 mg/kg, route intravenous; details: in vivo; in short: as §2
[46] = Half life in nu/nu mouse at 10 mg/kg, iv; type: ADME, organism-based; design: dose 10 mg/kg, route intravenous; details: in vivo; in short: as §2
[47] = Volume of distribution at steady state in nu/nu mouse at 10 mg/kg, iv; type: ADME, organism-based; design: dose 10 mg/kg, route intravenous; details: in vivo, read-out: Vdss
In short: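 Healthy nude mice received a single 10 mg/kg iv dose as the hydrochloride salt in 5% dextrose; six mice were used in total across the iv and oral legs. Saphenous-vein blood was drawn predose and at 0.083, 0.5, 1, 6 and 24 h. Samples were spun at 10,000g for 3 min at 4 °C, and plasma was stored at −80 °C until analysis.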

Mus musculus [48] = experiment: Toxicity in BALB/c nu/nu mouse assessed as body weight reduction at 10 to 30 mg/kg, iv QD for 10 consecutive days measured post last dose; type: organism-based; design: dose 10-30 mg/kg, route intravenous; scale not given: the % may be the effect or the level left; details: in vivo
In short: (§3)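 Tumour-bearing nude mice were dosed iv once daily for 10 consecutive days, with compound dissolved in 5% dextrose; vehicle-treated mice served as controls. Doses were 10, 20 and 30 mg/kg in the A2780 model (starting day 8), and 10 and 20 mg/kg in the HCT-116 and BX-PC3 models. Body weight change was compared with controls, and gross autopsy was performed.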

Mus musculus [49] = experiment: Toxicity in BALB/c nu/nu mouse at 10 to 30 mg/kg, iv QD for 10 consecutive days measured post last dose; type: organism-based; design: dose 10-30 mg/kg, route intravenous; details: in vivo; in short: as §3
[50] = Plasma protein binding in human by HPLC analysis; type: ADME, cell-free; details: read-out: PPB (converted)
[51] = molecular target: Cyclin-dependent kinase 7/ cyclin H (Homo sapiens, UniProt P50613); experiment: Inhibition of CDK7/cyclin H by scintillation proximity assay; type: protein-complex assay
[52] = molecular target: Cyclin-dependent kinase 4/cyclin D1 (Homo sapiens, UniProt P11802); experiment: Inhibition of CDK4/cyclin D1 by scintillation proximity assay; type: protein-complex assay

Chain of RAC-alpha serine/threonine-protein kinase (P31749 whole entry): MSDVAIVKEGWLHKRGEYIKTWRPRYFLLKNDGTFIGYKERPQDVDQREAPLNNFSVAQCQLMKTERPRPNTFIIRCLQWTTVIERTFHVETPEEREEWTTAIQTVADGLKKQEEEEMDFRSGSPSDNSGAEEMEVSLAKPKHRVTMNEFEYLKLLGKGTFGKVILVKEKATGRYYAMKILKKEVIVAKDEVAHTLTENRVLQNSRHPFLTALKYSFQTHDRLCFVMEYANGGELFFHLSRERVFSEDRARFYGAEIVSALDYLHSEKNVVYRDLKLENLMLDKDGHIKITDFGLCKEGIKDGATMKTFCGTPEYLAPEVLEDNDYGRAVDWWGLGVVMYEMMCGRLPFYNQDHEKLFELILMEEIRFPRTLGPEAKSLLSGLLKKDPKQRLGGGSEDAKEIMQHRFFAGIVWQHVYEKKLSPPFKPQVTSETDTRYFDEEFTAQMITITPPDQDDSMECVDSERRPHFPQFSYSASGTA
Chain of Cyclin-dependent kinase 5/CDK5 activator 1 (Q00535 whole entry): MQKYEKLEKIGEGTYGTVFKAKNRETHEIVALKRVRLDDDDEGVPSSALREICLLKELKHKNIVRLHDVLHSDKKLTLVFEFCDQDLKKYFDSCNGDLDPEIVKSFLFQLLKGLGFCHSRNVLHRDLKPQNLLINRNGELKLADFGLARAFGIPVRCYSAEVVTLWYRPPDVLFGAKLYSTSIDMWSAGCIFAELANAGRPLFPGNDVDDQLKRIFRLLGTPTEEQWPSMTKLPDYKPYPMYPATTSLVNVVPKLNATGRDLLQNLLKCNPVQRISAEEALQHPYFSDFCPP
Chain of Cyclin-dependent kinase 5/CDK5 activator 1 (Q15078 whole entry, further chain): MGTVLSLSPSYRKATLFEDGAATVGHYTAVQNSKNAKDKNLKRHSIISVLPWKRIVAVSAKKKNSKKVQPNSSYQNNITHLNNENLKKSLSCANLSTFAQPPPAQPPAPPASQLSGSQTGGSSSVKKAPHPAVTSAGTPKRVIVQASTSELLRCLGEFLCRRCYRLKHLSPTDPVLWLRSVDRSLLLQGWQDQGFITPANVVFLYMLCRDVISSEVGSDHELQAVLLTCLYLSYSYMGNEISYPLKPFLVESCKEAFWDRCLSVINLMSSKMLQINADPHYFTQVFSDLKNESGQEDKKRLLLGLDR
Chain of Receptor-type tyrosine-protein kinase FLT3 (P36888 whole entry): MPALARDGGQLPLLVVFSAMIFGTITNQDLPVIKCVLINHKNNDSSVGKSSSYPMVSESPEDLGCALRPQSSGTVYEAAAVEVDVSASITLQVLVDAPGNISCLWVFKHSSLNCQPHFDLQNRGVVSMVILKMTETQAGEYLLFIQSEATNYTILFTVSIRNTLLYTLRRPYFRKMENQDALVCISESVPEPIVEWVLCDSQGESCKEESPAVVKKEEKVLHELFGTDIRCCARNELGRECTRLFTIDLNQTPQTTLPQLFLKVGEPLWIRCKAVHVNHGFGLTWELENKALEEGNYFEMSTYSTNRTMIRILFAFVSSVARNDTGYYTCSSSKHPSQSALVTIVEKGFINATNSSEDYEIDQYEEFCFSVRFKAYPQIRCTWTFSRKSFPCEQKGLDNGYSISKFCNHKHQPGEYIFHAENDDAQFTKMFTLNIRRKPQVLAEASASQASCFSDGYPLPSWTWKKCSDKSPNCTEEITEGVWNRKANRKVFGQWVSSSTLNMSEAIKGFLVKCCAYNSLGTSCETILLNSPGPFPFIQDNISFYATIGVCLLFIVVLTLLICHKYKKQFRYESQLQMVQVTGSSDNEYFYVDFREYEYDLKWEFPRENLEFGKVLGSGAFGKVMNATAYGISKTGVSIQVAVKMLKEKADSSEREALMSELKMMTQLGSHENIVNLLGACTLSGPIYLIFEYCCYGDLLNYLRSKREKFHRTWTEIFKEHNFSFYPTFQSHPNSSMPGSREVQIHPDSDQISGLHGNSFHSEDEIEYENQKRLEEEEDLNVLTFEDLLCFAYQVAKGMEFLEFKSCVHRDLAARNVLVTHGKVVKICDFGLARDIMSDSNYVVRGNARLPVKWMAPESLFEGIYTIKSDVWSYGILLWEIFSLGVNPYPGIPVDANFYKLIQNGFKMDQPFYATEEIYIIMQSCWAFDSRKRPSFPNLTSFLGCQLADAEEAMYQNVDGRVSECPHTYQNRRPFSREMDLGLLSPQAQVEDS
Chain of Aurora kinase A (O14965 whole entry): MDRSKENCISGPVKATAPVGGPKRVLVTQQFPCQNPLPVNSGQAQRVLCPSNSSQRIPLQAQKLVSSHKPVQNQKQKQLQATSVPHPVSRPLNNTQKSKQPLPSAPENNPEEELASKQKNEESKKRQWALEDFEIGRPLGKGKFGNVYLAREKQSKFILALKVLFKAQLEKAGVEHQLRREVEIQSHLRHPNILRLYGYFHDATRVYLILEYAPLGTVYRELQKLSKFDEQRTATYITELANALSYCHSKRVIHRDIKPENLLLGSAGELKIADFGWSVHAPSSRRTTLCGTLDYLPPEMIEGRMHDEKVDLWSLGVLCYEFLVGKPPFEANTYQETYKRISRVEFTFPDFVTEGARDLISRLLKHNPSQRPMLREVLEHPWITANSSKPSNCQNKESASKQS
Chain of MAP kinase-activated protein kinase 2 (P49137 whole entry): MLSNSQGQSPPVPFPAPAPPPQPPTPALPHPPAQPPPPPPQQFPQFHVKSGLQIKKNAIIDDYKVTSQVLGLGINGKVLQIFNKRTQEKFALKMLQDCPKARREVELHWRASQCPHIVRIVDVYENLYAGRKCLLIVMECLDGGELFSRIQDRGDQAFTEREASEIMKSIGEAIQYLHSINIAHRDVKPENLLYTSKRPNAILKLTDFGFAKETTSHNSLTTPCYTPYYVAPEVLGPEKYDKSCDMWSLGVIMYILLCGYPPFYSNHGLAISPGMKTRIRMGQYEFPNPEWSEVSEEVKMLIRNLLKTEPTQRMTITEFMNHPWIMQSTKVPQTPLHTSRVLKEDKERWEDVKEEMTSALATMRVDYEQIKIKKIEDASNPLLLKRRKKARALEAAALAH
Chain of Tyrosine-protein kinase JAK2 (O60674 whole entry): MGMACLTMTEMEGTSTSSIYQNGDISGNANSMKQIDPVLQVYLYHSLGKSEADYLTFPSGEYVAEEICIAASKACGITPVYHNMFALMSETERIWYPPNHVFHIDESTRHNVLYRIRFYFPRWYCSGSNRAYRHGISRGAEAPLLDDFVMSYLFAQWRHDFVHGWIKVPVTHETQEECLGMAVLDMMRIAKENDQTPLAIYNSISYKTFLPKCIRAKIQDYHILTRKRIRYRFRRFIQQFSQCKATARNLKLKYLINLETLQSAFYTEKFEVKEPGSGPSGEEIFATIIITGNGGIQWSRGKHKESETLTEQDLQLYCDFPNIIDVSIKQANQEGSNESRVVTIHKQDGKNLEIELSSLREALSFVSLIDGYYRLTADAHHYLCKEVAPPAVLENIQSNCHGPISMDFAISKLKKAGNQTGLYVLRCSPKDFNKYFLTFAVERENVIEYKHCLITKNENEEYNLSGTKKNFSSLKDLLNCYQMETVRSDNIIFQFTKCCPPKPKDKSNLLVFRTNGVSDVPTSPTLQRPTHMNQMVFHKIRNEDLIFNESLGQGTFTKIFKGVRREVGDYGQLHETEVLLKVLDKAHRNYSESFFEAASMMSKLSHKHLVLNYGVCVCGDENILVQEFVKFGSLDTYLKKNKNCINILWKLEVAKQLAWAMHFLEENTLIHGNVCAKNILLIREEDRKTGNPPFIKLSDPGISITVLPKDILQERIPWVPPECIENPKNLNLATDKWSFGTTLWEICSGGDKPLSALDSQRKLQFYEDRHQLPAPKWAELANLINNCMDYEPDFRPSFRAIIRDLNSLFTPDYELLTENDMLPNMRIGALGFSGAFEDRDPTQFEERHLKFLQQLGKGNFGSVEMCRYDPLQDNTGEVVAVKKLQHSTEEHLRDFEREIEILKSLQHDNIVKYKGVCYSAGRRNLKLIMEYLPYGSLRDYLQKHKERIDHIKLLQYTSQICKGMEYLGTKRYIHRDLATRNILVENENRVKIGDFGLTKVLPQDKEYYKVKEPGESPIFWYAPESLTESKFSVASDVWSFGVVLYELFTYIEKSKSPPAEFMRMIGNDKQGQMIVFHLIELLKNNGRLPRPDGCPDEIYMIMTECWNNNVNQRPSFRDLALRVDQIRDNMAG
Chain of Serine/threonine-protein kinase PAK 4 (O96013 whole entry): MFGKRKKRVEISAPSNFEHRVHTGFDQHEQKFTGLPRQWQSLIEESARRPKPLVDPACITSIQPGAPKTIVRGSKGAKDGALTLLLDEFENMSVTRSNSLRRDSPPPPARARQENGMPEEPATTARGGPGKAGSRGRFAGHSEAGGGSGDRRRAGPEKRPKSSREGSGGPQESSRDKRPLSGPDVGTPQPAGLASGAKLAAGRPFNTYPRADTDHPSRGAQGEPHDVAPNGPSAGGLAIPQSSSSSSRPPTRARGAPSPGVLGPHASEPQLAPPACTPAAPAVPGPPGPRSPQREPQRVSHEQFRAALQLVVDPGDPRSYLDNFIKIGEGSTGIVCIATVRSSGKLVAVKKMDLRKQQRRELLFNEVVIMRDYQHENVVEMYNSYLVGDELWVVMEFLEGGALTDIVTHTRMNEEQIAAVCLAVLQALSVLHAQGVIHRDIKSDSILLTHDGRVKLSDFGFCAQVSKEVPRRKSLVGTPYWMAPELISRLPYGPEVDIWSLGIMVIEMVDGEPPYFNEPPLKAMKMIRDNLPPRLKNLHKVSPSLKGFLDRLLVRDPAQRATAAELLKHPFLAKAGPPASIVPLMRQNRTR
Chain of Mitogen-activated protein kinase 14 (Q16539 whole entry): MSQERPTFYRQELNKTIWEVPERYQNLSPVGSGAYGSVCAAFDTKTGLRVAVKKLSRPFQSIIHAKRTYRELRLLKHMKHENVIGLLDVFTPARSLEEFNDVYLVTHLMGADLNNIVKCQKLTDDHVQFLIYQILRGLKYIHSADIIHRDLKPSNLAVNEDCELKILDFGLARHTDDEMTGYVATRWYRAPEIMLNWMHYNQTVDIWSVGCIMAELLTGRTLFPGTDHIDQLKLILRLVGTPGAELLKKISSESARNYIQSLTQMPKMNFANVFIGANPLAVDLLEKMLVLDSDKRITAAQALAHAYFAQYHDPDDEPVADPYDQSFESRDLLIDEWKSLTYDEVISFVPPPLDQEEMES

IC50 [1]: > 10 µM | IC50 [2]: > 10 µM | IC50 (Insulin receptor): > 10 µM | IC50 [3]: > 10 µM | IC50 [4]: > 10 µM | IC50 [5]: > 10 µM | IC50 [6]: > 10 µM | IC50 [7]: > 10 µM | IC50 [8]: > 10 µM | IC50 [9]: > 10 µM | IC50 [10]: > 10 µM | IC50 [11]: > 10 µM | IC50 [12]: > 10 µM | IC50 [13]: > 10 µM | IC50 [14]: > 10 µM | IC50 [15]: > 10 µM | IC50 [16]: > 10 µM | IC50 [17]: > 10 µM | IC50 [18]: > 10 µM | IC50 [19]: > 10 µM | solubility [20]: 3400 µg/mL (≈ 9.03 mM) | solubility [21]: 186 µM (≈ 70 µg/mL) | IC50 [26]: 0.06 µM | IC50 [27]: 0.09 µM | IC50 [28]: 0.14 µM | IC50 [29]: 0.45 µM | IC50 [30]: 3.63 µM | IC50 [31]: > 10 µM | IC50 [32]: > 10 µM | IC50 [33]: > 10 µM | IC50 (Aurora kinase A): > 10 µM | IC50 (Aurora kinase B): > 10 µM | IC50 [34]: > 10 µM | IC50 [35]: > 10 µM | IC50 [36]: > 10 µM | IC50 [37]: > 10 µM | IC50 [38]: > 10 µM | IC50 [39]: > 10 µM | IC50 [40]: > 10 µM | IC50 (A2780 [41]): 0.31 µM
SMILES: CC(C)(C)C(=O)N1Cc2c(NC(=O)c3cc(F)cc(F)c3)n[nH]c2C1(C)C
Activity (A2780 [22]): 22% | Activity (A2780 [23]): -52% | Activity (A2780 [24]): 26% | Activity (A2780 [25]): -96%

IC50 [1]: > 10 µM | IC50 [2]: > 10 µM | IC50 [3]: > 10 µM | IC50 [5]: > 10 µM | IC50 [6]: > 10 µM | IC50 [8]: > 10 µM | IC50 [10]: > 10 µM | IC50 [11]: > 10 µM | IC50 [12]: > 10 µM | IC50 [14]: > 10 µM | IC50 [42]: > 10 µM | IC50 [19]: > 10 µM | solubility [20]: 10000 µg/mL (≈ 27.7 mM) | solubility [21]: > 225 µM | activity at 10 µM (CYP3A4): 91% | Cmax [43]: 36.5 µM | AUC [44]: 19.2 µM·h | clearance [45]: 23.9 mL/min/kg | half-life [46]: 4.1 h | Vd [47]: 1.36 L/kg | fraction unbound [50]: 0.46 | IC50 [28]: 0.005 µM | IC50 [51]: 0.01 µM | IC50 [29]: 0.06 µM | IC50 [52]: 0.062 µM | IC50 [30]: 0.079 µM | IC50 [32]: > 10 µM | IC50 [33]: > 10 µM | IC50 (Aurora kinase A): > 10 µM | IC50 (Aurora kinase B): > 10 µM | IC50 [34]: > 10 µM | IC50 [35]: > 10 µM | IC50 [38]: > 10 µM | IC50 [39]: > 10 µM
SMILES: CC(C)CC(=O)Nc1[nH]nc2c1CN(C(=O)C1CCN(C)CC1)C2(C)C [PHA-793887]
Activity (Mus musculus [48]): < 10% | Activity (Mus musculus [49]): Non-toxic
